# ChEMBL document CHEMBL4014346, “Lead Optimization Generates CYP11B1 Inhibitors of Pyridylmethyl Isoxazole Type with Improved Pharmacological Profile for the Treatment of Cushing's Disease” (J Med Chem, 2017)
# Experiments:
# [1] = Selectivity ratio of IC50 for human CYP11B2 expressed in hamster V79MZ cells to IC50 for human CYP11B1 expressed in hamster V79MZ cells
# In short: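 V79MZ cells expressing recombinant human CYP11B1 or CYP11B2, or rat CYP11B1, incubated with [1,2-³H]-11-deoxycorticosterone (100 nM) and inhibitor over a range of concentrations; ketoconazole as reference.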
# [2] = AUC (0 to infinity) in Sprague-Dawley rat at 28 mg/kg, po administered as single dose by HPLC-MS/MS analysis; type: ADME, organism-based; set-up: dose 28 mg/kg, route oral, time infinity; conditions: in vivo
# [3] = Oral bioavailability in Sprague-Dawley rat at 28 mg/kg administered as single dose by HPLC-MS/MS analysis; type: ADME, organism-based; conditions: in vivo
# In short: (§1)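 Female Sprague-Dawley rats (244–299 g), 2 animals, given one oral dose under 2% isoflurane as a freshly sonicated suspension in 0.5% porcine gelatin/5% mannitol in water. Tail-vein plasma precipitated with acetonitrile plus diphenhydramine internal standard, quantified by HPLC-MS/MS in duplicate. Noncompartmental analysis; Cmax and Tmax read directly from the concentration–time curve; F derived against iv dosing.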
# [4] = Half life in Sprague-Dawley rat at 28 mg/kg, po administered as single dose by HPLC-MS/MS analysis; type: ADME, organism-based; conditions: in vivo; in short: as §1
# [5] = AUC (0 to infinity) in Sprague-Dawley rat at 5 mg/kg, iv administered as single dose by HPLC-MS/MS analysis; type: ADME, organism-based; set-up: dose 5 mg/kg, route intravenous, time infinity; conditions: in vivo
# [6] = Cmax in Sprague-Dawley rat at 5 mg/kg, iv administered as single dose by HPLC-MS/MS analysis; type: ADME, organism-based; set-up: dose 5 mg/kg, route intravenous; conditions: in vivo
# In short: (§2)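 Female Sprague-Dawley rats (244–299 g), 2 animals; single iv dose in PEG300/ethanol/water (60/10/30), under 2% isoflurane anesthesia. Tail-vein blood taken into sodium citrate, plasma spun down, precipitated with acetonitrile containing diphenhydramine internal standard, analysed by HPLC-MS/MS with duplicate injections. Mean parameters from noncompartmental analysis.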
# [7] = Tmax in Sprague-Dawley rat at 28 mg/kg, po administered as single dose by HPLC-MS/MS analysis; type: ADME, organism-based; conditions: in vivo; in short: as §1
# [8] = Half life in Sprague-Dawley rat at 5 mg/kg, iv administered as single dose by HPLC-MS/MS analysis; type: ADME, organism-based; conditions: in vivo; in short: as §2
# Rattus norvegicus = test: Time at which plasma concentration stays above in vitro rat CYP11B1 IC50 in Sprague-Dawley rat at 28 mg/kg, po administered as single dose; in short: as §1
# [9] = Cmax in Sprague-Dawley rat at 28 mg/kg, po administered as single dose by HPLC-MS/MS analysis; type: ADME, organism-based; set-up: dose 28 mg/kg, route oral; conditions: in vivo; in short: as §1
# Plasma = test: Plasma concentration in Sprague-Dawley rat at 28 mg/kg, po administered as single dose by HPLC-MS/MS analysis; type: ADME, organism-based; conditions: in vivo; in short: as §1
SMILES,Ratio IC50 [1],AUC(0-inf) [2],bioavailability [3],half-life [4],AUC(0-inf) [5],Cmax [6],Tmax [7],half-life [8],Time (Rattus norvegicus),Cmax [9],concentration (Plasma)
Cc1cncc(Cc2cc(-c3ccccc3)no2)c1,16,,,,,,,,,,
COc1cncc(Cc2cc(-c3ccccc3)no2)c1,,10200 ng·h/mL,50%,3.3 h,3680 ng·h/mL,27.8 µM,2.5 h,4.8 h,<=7 hr,6.4 µM,4.11 µM
